Measured values reported in ChEMBL document CHEMBL1122519, “Bispyridinamines: a new class of topical antimicrobial agents as inhibitors of dental plaque” (1984).
≈ marks a conversion by molar mass, not a printed value.

Experiments:
Streptococcus mutans [1] = assay: Compound is evaluated for the effect of saliva upon the antiplaque activity at 0% of saliva and at 0.05 percentage of compound; + = Slight staining; assay type: functional, organism-based
Procedure, shortened: (§1)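 Hydroxylapatite plate antiplaque assay against S. mutans run for 48 h, with two 1-min exposures to aqueous compound per 24 h. Growth medium contained 0, 5 or 50% pooled human saliva (paraffin-stimulated, centrifuged, filtered, membrane-sterilized). Plaque was stained with FD&C Red No. 3 and graded none, slight or moderate. Staining potential was scored on plates run without inoculum and graded none or slight.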

Streptococcus mutans [2] = assay: Compound is evaluated for minimal bactericidal concentration against plaque formation for Streptococcus mutans; assay type: functional, organism-based
Procedure, shortened: (§2)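 Preformed in vitro plaques of S. mutans NCTC 10449 or A. viscosus M-100 were grown on ceramic hydroxylapatite under anaerobic conditions at 37 °C in sucrose-supplemented medium. Plaques were immersed for 30 min at 37 °C in compound at 0.3–20 mM, rinsed, and moved to broth containing bromocresol purple. Kill was judged by no acid production, no turbidity increase and no growth on plating at 48 h. Plaques were run in quadruplicate.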

Streptococcus sanguinis = assay: Compound is evaluated for plaque-bactericidal index (PBI) against Streptococcus sanguis 10558; assay type: functional
Streptococcus mutans [3] = assay: Compound is evaluated for the effect of saliva upon the antiplaque activity at 50% of saliva and at 0.01 percentage of compound; - = No staining; assay type: functional, organism-based; procedure, shortened: as §1
Actinomyces naeslundii = assay: Compound is evaluated for plaque-bactericidal index (PBI) against Actinomyces naeslundii 631; assay type: functional
Streptococcus mutans [4] = assay: Compound is evaluated for minimum plaque inhibitory concentration using a standard test organism, Streptococcus mutans OMZ-61; assay type: functional
Procedure, shortened: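 S. mutans OMZ-61 in pH 7.0 beef extract–trypticase medium with 0.5% sucrose. Sterile ceramic hydroxylapatite plates got two 1-min soaks in 0.1–0.001% compound, each followed by 1-min air-drying, then a 5-min water rinse. Plates were put in inoculated medium at 37 °C anaerobically for 24 h. The cycle was repeated for a second 24 h. Plaque was stained with 1% FD&C Red No. 3. Value is the lowest concentration completely preventing plaque.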

Streptococcus mutans [5] = assay: Compound is evaluated for the effect of saliva upon the antiplaque activity at 0% of saliva and at 0.025 percentage of compound; + = Slight staining; assay type: functional, organism-based; procedure, shortened: as §1
Streptococcus mutans [6] = assay: Compound is evaluated for the effect of saliva upon the antiplaque activity at 50% of saliva and at 0.05 percentage of compound; - = No plaque accumulation; assay type: functional, organism-based; procedure, shortened: as §1
[7] = Compound is evaluated for stain index; assay type: functional
Procedure, shortened: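 Ratio of the minimum concentration staining a plaque-free ceramic hydroxylapatite plate to the minimum plaque-inhibiting concentration, both run under the same conditions. Plates got two 1-min soaks (0.1–0.001%), each followed by air-drying, then a water rinse. They were then held 24 h anaerobically at 37 °C in sucrose beef-extract medium, with or without S. mutans OMZ-61, repeated once. Staining was 1-min 1% FD&C Red No. 3, scored visually.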

Staphylococcus aureus = assay: Compound is evaluated for the antimicrobial minimum inhibitory concentration against Staphylococcus aureus (Smith); assay type: functional
Procedure, shortened: (§3)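 Serial twofold tube dilution in tryptose phosphate broth. Each compound was prepared as a 1000 μg/mL aqueous stock and diluted in double-strength broth, then 2×10^5 cells were added. Tubes were incubated aerobically at 37 °C for 24 h. The MIC was taken as the lowest concentration with no visible growth.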

Escherichia coli [8] = assay: Antimicrobial minimum inhibitory concentration against Escherichia coli AB1932-1; assay type: functional; procedure, shortened: as §3
Proteus mirabilis = assay: Compound is evaluated for the antimicrobial minimum inhibitory concentration against Proteus mirabilis MGH-1; assay type: functional; procedure, shortened: as §3
Streptococcus mutans [9] = assay: Compound is evaluated for the effect of saliva upon the antiplaque activity at 0% of saliva and at 0.05 percentage of compound; - = No plaque accumulation; assay type: functional, organism-based; procedure, shortened: as §1
Streptococcus mutans [10] = assay: Compound is evaluated for the effect of saliva upon the antiplaque activity at 50% of saliva and at 0.05 percentage of compound; + = Slight staining; assay type: functional, organism-based; procedure, shortened: as §1
Escherichia coli [11] = assay: Antimicrobial minimum inhibitory concentration against Escherichia coli 100/B22; assay type: functional; procedure, shortened: as §3
Streptococcus mutans [12] = assay: Compound is evaluated for plaque-bactericidal index (PBI) against Streptococcus mutans 10449; assay type: functional
Actinomyces viscosus [13] = assay: Compound is evaluated for minimal bactericidal concentration against plaque formation for Actinomyces viscosus; assay type: functional, organism-based; procedure, shortened: as §2
Streptococcus mutans [14] = assay: Compound is evaluated for the effect of saliva upon the antiplaque activity at 0% of saliva and at 0.025 percentage of compound; - = No plaque accumulation; assay type: functional, organism-based; procedure, shortened: as §1
Streptococcus mutans [15] = assay: Compound is evaluated for the effect of saliva upon the antiplaque activity at 0% of saliva and at 0.01 percentage of compound; - = No plaque accumulation; assay type: functional, organism-based; procedure, shortened: as §1
Actinomyces viscosus [16] = assay: Compound is evaluated for plaque-bactericidal index (PBI) against Actinomyces viscosus M-100; assay type: functional
Streptococcus mutans [17] = assay: Compound is evaluated for the effect of saliva upon the staining potential at 0% of saliva and at 0.01 percentage of compound; + = Slight staining; assay type: functional, organism-based; procedure, shortened: as §1
Pseudomonas aeruginosa = assay: Compound is evaluated for the antimicrobial minimum inhibitory concentration against Pseudomonas aeruginosa MGH-1; assay type: functional
Streptococcus mutans [18] = assay: Compound is evaluated for the effect of saliva upon the antiplaque activity at 50% of saliva and at 0.025 percentage of compound; + = Slight staining; assay type: functional, organism-based; procedure, shortened: as §1
Klebsiella pneumoniae = assay: Minimum inhibitory concentration against Klebsiella pneumonia 39645; assay type: functional; procedure, shortened: as §3
Streptococcus mutans [19] = assay: Compound is evaluated for the effect of saliva upon the antiplaque activity at 50% of saliva and at 0.01 percentage of compound; + = Slight plaque accumulation; assay type: functional, organism-based; procedure, shortened: as §1
Escherichia coli [20] = assay: Minimum inhibitory concentration against Escherichia coli (Vogel); assay type: functional; procedure, shortened: as §3
Streptococcus mutans [21] = assay: Compound is evaluated for the effect of saliva upon the antiplaque activity at 50% of saliva and at 0.025 percentage of compound; - = No plaque accumulation; assay type: functional, organism-based; procedure, shortened: as §1

## N=C(NCCCCCCNC(=N)NC(=N)Nc1ccc(Cl)cc1)NC(=N)Nc1ccc(Cl)cc1 [CHLORHEXIDINE]
Streptococcus mutans [1]
  Staining potential: No staining
Streptococcus mutans [2]
  Concentration: 3.2 mM
Streptococcus sanguinis
  PBI: 32
Streptococcus mutans [3]
  Staining potential: No staining
Actinomyces naeslundii
  PBI: 19.2
Streptococcus mutans [4]
  Min plague Inhibitory: 0.005%
Streptococcus mutans [5]
  Staining potential: No staining
Streptococcus mutans [6]
  Plaque accum: No plaque accumulation
[7]
  Stain index: 1
Staphylococcus aureus
  MIC: 0.2 µg/mL (≈ 0.396 µM)
Escherichia coli [8]
  MIC: 0.5 µg/mL (≈ 0.989 µM)
Proteus mirabilis
  MIC: 15.6 µg/mL (≈ 30.9 µM)
Streptococcus mutans [9]
  Plaque accum: No plaque accumulation
Streptococcus mutans [10]
  Staining potential: No staining
Escherichia coli [11]
  MIC: 1 µg/mL (≈ 1.98 µM)
Streptococcus mutans [12]
  PBI: 25.6
Actinomyces viscosus [13]
  Concentration: 1.6 mM
Streptococcus mutans [14]
  Plaque accum: No plaque accumulation
Streptococcus mutans [15]
  Plaque accum: No plaque accumulation
Actinomyces viscosus [16]
  PBI: 19.2
Streptococcus mutans [17]
  Staining potential: No staining
Pseudomonas aeruginosa
  MIC: 15.6 µg/mL (≈ 30.9 µM)
Streptococcus mutans [18]
  Staining potential: No staining
Klebsiella pneumoniae
  MIC: 3.9 µg/mL (≈ 7.72 µM)
Streptococcus mutans [19]
  Plaque accum: No plaque accumulation
Escherichia coli [20]
  MIC: 0.5 µg/mL (≈ 0.989 µM)
Streptococcus mutans [21]
  Plaque accum: No plaque accumulation
